Laboratory results as given in ChEMBL document CHEMBL1759843, “Cytotoxic and antioxidant activities of diterpenes and sterols from the Vietnamese soft coral Lobophytum compactum” (Bioorg Med Chem Lett, 2011).
Activity calls are given as the source filed them. The rule behind the calls is not given here.

Assays:
A549 = test: Cytotoxicity against human A549 cells after 72 hrs; type: functional, cell-based; conditions: A549, 72 h
Summary of the method: (§1)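 Human A549 (lung) and HL-60 (leukemia) cancer cells were exposed to compounds up to a maximum of 100 µM, and cell growth was measured. IC50 is the concentration that inhibits 50% of cell growth, reported as mean ± SD of experiments run in triplicate. Mitoxantrone served as the reference compound.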

HL-60 = test: Cytotoxicity against human HL60 cells after 72 hrs; type: functional, cell-based; conditions: HL-60, 72 h; summary of the method: as §1
[1] = Antioxidant activity assessed as trolox equivalents of peroxyl radical scavenging activity at 1 uM by ORAC assay; type: functional
[2] = Antioxidant activity assessed as reduction of Copper(I) at 1 uM; type: functional
[3] = Antioxidant activity assessed as reduction of Copper(I) at 5 uM; type: functional
[4] = Antioxidant activity assessed as Cu2+ chelating activity at 1 uM; type: functional
[5] = Antioxidant activity assessed as Cu2+ chelating activity at 5 uM; type: functional
[6] = Antioxidant activity assessed as trolox equivalents of peroxyl radical scavenging activity at 5 uM by ORAC assay; type: functional

Row | Structure (SMILES) | IC50 (A549) [µM] | IC50 (HL-60) [µM] | Activity [1] | Activity [2] | Activity [3] | Activity [4] | Activity [5] | Activity [6] [µM]
1 | C[C@H](CC[C@H](C)C(C)(C)O)[C@H]1CC[C@H]2[C@@H]3C[C@@H](O)[C@@]4(O)C[C@@H](O)CC[C@]4(C)[C@H]3CC[C@]12C | > 100 | 59.1 | inactive | inactive | inactive | inactive | inactive | 
2 | CC(=O)OC(C)(C)[C@@H](C)CC[C@@H](C)[C@H]1CC[C@H]2[C@@H]3C[C@@H](O)[C@@]4(O)C[C@@H](O)CC[C@]4(C)[C@H]3CC[C@]12C | 36.5 | 42.8 | inactive | inactive | inactive | inactive | inactive | 
3 | C=C(CC[C@@H](C)[C@H]1CC[C@@H]([C@@H]2CC=C3C[C@@H](O)CC[C@]3(C)C2=O)[C@]1(C)CCO)C(C)C | 4.97 | 17.8 | inactive | inactive | inactive | inactive | inactive | 
4 | C=C[C@@]1(C)CC[C@H](C2=CC[C@H](C(C)(C)O)OC2)C[C@@H]1C(=C)C [LOBATRIENE] | 31.1 | 33.8 | inactive | inactive | inactive | inactive | inactive | 
5 | C=C[C@@]1(C)CC[C@H](C2=CC[C@H](C(C)(C)O)OC2=O)C[C@@H]1C(=C)C [LOBATRIENOLIDE] | 23 | 24.8 | inactive | inactive | inactive | inactive | inactive | 
6 | C=C1CC/C=C(\C)CC[C@H](C2=CC[C@H](C(C)(C)O)OC2)C[C@H]1O [LOBOCOMPACTOL A] | > 100 | 48.2 |  | inactive | inactive | inactive | inactive | 1.4
7 | C=C1CC/C=C(\C)CC[C@@H](C2=CC[C@H](C(C)(C)O)OC2)C[C@H]1O [LOBOCOMPACTOL B] | > 100 | 37.5 |  | inactive | inactive | inactive | inactive | 1.3
8 | O=C1c2c(O)ccc(O)c2C(=O)c2c(NCCNCCO)ccc(NCCNCCO)c21 [MITOXANTRONE] | 7.83 | 8.1 |  |  |  |  |  | 
